M1 antagonist = antagonists of rat M1 muscarinic receptor; Muscarinic acetylcholine receptor M1 (Rattus norvegicus), P08482; CHO-M1 cells, Fluo-4 calcium, ACh EC80 antagonist mode; stronger effect = lower value; B-score at 10 µM; hit rate 3.4% among 64,000;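 active = calcium fluorescence response, raw or row-and-column corrected B-score, differing from the plate sample mean either way at a set confidence level, mostly lower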
HEK293 NFkB inh = inhibitors of PMA/ionomycin-induced NF-kB reporter, primary screen, antigen receptor NF-kB inhibitor project, cell-based, HEK-293 luciferase reporter, luminescence | AID 465, 2006 | hit rate 0.21% among 62,000 | HEK-293 NF-kB luciferase reporter | inhibition, % at 3 µM;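 active = inhibition above the mean of all tested compounds plus 3 SD, cut at about 40% in these data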;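 also: 0% = stimulated DMSO wells and 100% = 10 µM reference inhibitor 5653914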
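Signal: luciferase luminescence; Material: HEK-293 cells with stable firefly luciferase reporter driven by four HIV NF-kB elements; Probe or stimulus: PMA with ionomycin; Replication: tested once; Times: 1 h compound pretreatment, then 16 h stimulation at 37 °C, 5% CO2; Benchmarks: DMSO and 10 µM reference inhibitor; Evaluation: per-plate % inhibition versus controls.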
M1 agonist = M1 muscarinic receptor agonists, primary screen, CHO-M1 cells, Fluo-4 calcium, agonist mode; Fluo-4 calcium fluorescence; stronger effect = higher value; B-score at 10 µM; hit rate 3% among 64,000; AID 626, 2007;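 active = fluorescence rise, raw or as B-score row- and column-corrected plate score, outside the 99.7% band of its plate's samples, either direction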
Htt clearance = clearance of mutant huntingtin inclusions, primary screen, imaging, HeLa Exon1htt(103Q)mCFP, confocal imaging | aggregate imaging; zero = plate's median compound well | hit rate 0.42% among 47,000 | inhibition, % at 1.5 µM;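 active = inhibition of aggregate fluorescence above about 70%, also judged a hit by eye on the cell image, limit read from the data, passing the limit was not always enough; inconclusive = no rule stated for this call; inactive = not judged a hit on image review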;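 also: cells exposed to compound for three days before fixation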
Jurkat viability = cytotoxicity toward Jurkat T cells, primary screen, cytotoxicity control, cell-based, Jurkat E6.1, 60K MLSMR library; AID 463, 2006; Jurkat E6.1 viability, ATP luminescence, 48 h; hit rate 1.2% among 56,000; inhibition, % at 4 µM;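 active = inhibition above the mean inhibition of all tested compounds plus 3 SD, cut at about 28% in these data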
D1 allo mod = D1 CRE-luciferase signal change, two-sided – cell-based, HEK293 D1, dopamine EC30, D1 allosteric modulator project, primary screen. D(1A) dopamine receptor (Homo sapiens), P21728. dopamine EC30 potentiation; actives deviate in either direction. B-score at 10 µM. hit rate 5.9% among 58,000;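 active = luminescence count or its row- and column-corrected plate score outside the 99.7% band of the plate's sample wells, on either side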
M1 agonist conf = rat M1 muscarinic receptor agonists, confirmation, CHO-M1 cells, Fluo-4 calcium, duplicate retest; shares compounds with M1 agonist; Fluo-4 calcium fluorescence, agonist mode; actives lie on both sides; fluorescence change (max-min) at 10 µM; hit rate 19% among 1,700; AID 1488, 2009;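 active = fluorescence change differs from the solvent-only DMSO control mean at a set confidence level in both duplicate runs; inconclusive = differs from solvent-only control mean in just one of two runs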;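 also: an EC20 dose of acetylcholine follows compound addition during the same imaging run; raw fluorescence intensity difference in instrument units with no normalization to controls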
M4 agonist ctr = agonist activity at rat M4 receptor, confirmation, counter-screen for M1 allosteric modulator project, cell-based, agonist mode; hit rate 9% among 1,700; AID 1741, 2009; shares compounds with M1 agonist; fluorescence change (max-min) at 10 µM; CHO M4/Gqi5 cells, Fluo-4 calcium fluorescence; actives lie on both sides;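 active = fluorescence change differing from the plate's solvent-only control wells at 99.7% confidence in both duplicates, whether higher or lower; inconclusive = differs from solvent controls in only one of two duplicates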
Target sequence (P08485 whole entry, looked up): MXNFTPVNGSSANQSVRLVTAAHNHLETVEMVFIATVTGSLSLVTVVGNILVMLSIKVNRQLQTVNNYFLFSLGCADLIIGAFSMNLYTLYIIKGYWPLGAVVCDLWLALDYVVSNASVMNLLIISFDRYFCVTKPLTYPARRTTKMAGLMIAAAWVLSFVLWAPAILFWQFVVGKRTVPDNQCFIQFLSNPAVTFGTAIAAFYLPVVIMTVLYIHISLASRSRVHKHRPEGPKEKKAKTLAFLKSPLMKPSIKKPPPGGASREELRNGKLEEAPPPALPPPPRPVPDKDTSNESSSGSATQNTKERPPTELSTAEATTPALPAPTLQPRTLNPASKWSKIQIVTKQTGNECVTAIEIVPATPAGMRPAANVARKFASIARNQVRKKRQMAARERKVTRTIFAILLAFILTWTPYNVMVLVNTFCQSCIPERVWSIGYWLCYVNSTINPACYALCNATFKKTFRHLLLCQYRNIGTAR
Starred values were filed as active, the others as inactive; ? = inconclusive; · = no result shown. Only some compounds are listed: those with a hit (about 9.5% of all), similar ones and a draw of the others.

SMILES | M1 antagonist | HEK293 NFkB inh | M1 agonist | Htt clearance | Jurkat viability | D1 allo mod | M1 agonist conf | M4 agonist ctr
CCc1c(C)nc2ncnn2c1NCCc1ccc(OC)cc1 | -2.8* | 36 | 4.8* | ? | 93* | -2.2 | -9.3 | ?
Nc1cccc2c1C(=O)N(C(=O)c1ccc(S(=O)(=O)N3CCCCCC3)cc1)C2=O | -0.035 | 25 | 7.5* | 7 | · | -0.24 | 23 | -23
CCOC(=O)C1CCCN(C(=O)CN2CCN(Cc3ccc(Cl)cc3)C2=O)C1 (centres undefined) | -0.44 | 1 | 23* | · | · | 0.084 | 202* | -51
N#CCC(=O)Nc1ncn(Cc2ccccc2Cl)n1 | 0.2 | 1 | 0.038 | · | 1 | · | · | ·
O=C(C1CC=CCC1)N1CCN(C(=O)C2CC=CCC2)CC1 (centres undefined) | · | · | · | -33 | · | · | · | ·
COc1cc(C(=O)Nc2ccc(S(=O)(=O)N3CCc4ccccc43)cc2)cc(OC)c1OC | · | · | · | -70 | · | · | · | ·
COc1ccc(S(=O)(=O)NCCOc2ccccc2)cc1OC | -0.27 | 19 | 2.3* | -19 | -1 | · | -11 | -22
Cc1nc2ncnn2c(C)c1CCC(=O)NCCCN1CCN(c2cccc(Cl)c2)CC1 | -1.1 | 11 | 2.6* | · | 5 | -1.1 | ? | -36
CCCCC1CC(/C(C)=N/NC(N)=O)OC1=O (centres undefined) | · | · | · | -42 | · | · | · | ·
COc1ccc(-n2nnnc2SCC(=O)Nc2nnc(C)s2)cc1OC | -0.27 | 5 | -0.31 | -12 | -6 | 1.8 | · | ·
Cn1c(=O)c2c(n(C)c1=O)=NC1(CCCCC1)ON=2 | 0.32 | 3 | -0.65 | · | -1 | 0.34 | · | ·
Cc1cc2ccccc2c(=O)n1CC(=O)N(C)c1ccc(F)cc1 | -0.23 | 21 | -0.67 | · | -5 | -0.068 | · | ·
CC(C)(C)c1cc(C(c2cccnc2)N2CCN(CCO)CC2)cc(C(C)(C)C)c1O (centres undefined) | -0.44 | 3 | 0.69 | · | -2 | -2.4 | · | ·
COC(=O)C1=C(C)NC(=O)CC1c1cccc(Cl)c1Cl (centres undefined) | 0.0012 | 8 | 3.8* | · | 2 | 0.26 | ? | -47
CCOC(=O)c1ccc(S(=O)(=O)Nc2cc(C(C)(C)C)no2)cc1 | 0.42 | 5 | 7.6* | -228 | -4 | 0.5 | -12 | -16
Cc1cccn2c(=O)c3cc(C#N)c(=NC(=O)c4ccncc4)n(CCCOC(C)C)c3nc12 | 0.0034 | 14 | 83* | -13 | 5 | -0.15 | 587* | 511*
Cc1ccc(S(=O)(=O)N2CCC(C(=O)N[C@@H](Cc3ccccc3)C(=O)O)CC2)cc1 | 0.27 | 1 | 1.6* | · | -1 | -0.17 | -6.8 | ?
COc1ccc(C(=O)C2CN(c3ccccc3)CC2c2ccc(Cl)cc2)cc1 (centres undefined) | · | · | · | 31 | · | · | · | ·
CCOC(=O)N1CCC(NCCNC(=O)c2ccccc2Cl)CC1 | -9.1* | -10 | 25* | · | 6 | 0.42 | 267* | ?
Cc1ccc(S(=O)(=O)NCCOc2nc(N3CCOCC3)nc(N3CCOCC3)n2)cc1 | · | · | · | 29 | · | · | · | ·
CCN(CC)c1ccc2cc(NC(=O)CCC(=O)O)c(=O)oc2c1 | -1.6* | 53* | 289* | · | -7 | -7.7* | 1953* | 1754*
O=C(NCc1ccc2c(c1)OCO2)C1CC(=O)N(c2ccc(O)cc2)C1 (centres undefined) | 1.3 | 13 | 1.3 | · | 4 | -0.0065 | · | ·
O=S(=O)(Nc1nc2ccccc2nc1N1CCN(c2ccccn2)CC1)c1ccc(Cl)cc1 | -0.32 | 1 | 9.2* | 38 | 13 | -0.77 | 46 | ?
COc1ccc(N(C)S(=O)(=O)c2cccc3cccnc23)c(OC)c1 | -1.2 | -1 | 5.2* | 34 | 29 | -0.1 | ? | -61
CCN(c1ccccc1)S(=O)(=O)c1ccc(F)cc1C | -0.018 | 3 | 15* | -41 | -5 | 0.7 | ? | -57
SMILES | M1 antagonist | HEK293 NFkB inh | M1 agonist | Htt clearance | Jurkat viability | D1 allo mod | M1 agonist conf | M4 agonist ctr
Cc1noc2ncnc(Sc3ccccc3Cl)c12 | · | · | · | -73 | · | · | · | ·
COc1ccc2[nH]cc(C(=O)CN3CCN(C/C=C/c4ccccc4)CC3)c2c1 | -0.012 | 9 | -0.54 | -12 | 1 | -0.33 | · | ·
COc1c(Cl)cc(Cl)cc1/C=N/n1cnnc1 | 0.021 | 14 | -1.3 | · | -4 | 0.68 | · | ·
CCOP(=O)(c1ccc(N(C)C)cc1)C(O)c1c(Cl)cccc1Cl (centres undefined) | 0.59 | 0 | 8* | · | 3 | -0.15 | ? | -53
CCOc1ccc(-n2nc(C(=O)N3CCOCC3)c3ccccc3c2=O)cc1 | 0.45 | -1 | 0.95 | · | -4 | -0.16 | · | ·
CCOC(=O)N1CCC(NC(=O)c2cc(C)c3c(C)nn(-c4ccccc4)c3n2)CC1 | 0.0031 | -4 | 1.9 | 22 | 6 | · | · | ·
CCCCN(CCCC)C(=O)CSc1nnc(-c2cc(OC)c(OC)c(OC)c2)o1 | -1.1 | 13 | 4.4* | · | 13 | -0.85 | ? | ?
CN=Cc1sc2ccccc2c1O | -0.65 | 16 | 0.059 | 1 | 6 | 0.071 | · | ·
COc1cc(NC(=O)c2cccs2)c(OC)cc1NC(=O)CCn1nnc2ccccc21 | -0.46 | 16 | 0.72 | · | 4 | -0.59 | · | ·
Cc1c(NC(=O)CCc2ccc(S(=O)(=O)N3CCOCC3)cc2)c(=O)n(-c2ccccc2)n1C | -0.94 | 9 | -0.18 | · | · | -0.72 | · | ·
O=C1COc2ccc(C(=O)CSc3nnc(Cc4cccs4)n3-c3ccccc3)cc2N1 | 0.45 | 8 | 5.2* | · | · | 1.1 | 5.3 | -24
Cc1ccc(CNC(=O)c2cc3c(=O)n4ccccc4nc3n(Cc3ccco3)c2=N)cc1 | 0.33 | · | 4.8* | · | · | · | 198* | 91
O=C(NCc1ccco1)c1ccc2c(=O)n(Cc3ccco3)c(SCC(=O)N3CCCC3)nc2c1 | -0.42 | 19 | 0.77 | 23 | · | 0.23 | · | ·
